Common to all, as to format: functional
The test system of test [1] is Acinetobacter baumannii. Put plainly: Antibacterial activity against Acinetobacter baumannii BM4674 isolated from the tibia fracture of a patient by Etest method. Summed up:
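MICs read by Etest gradient strips on Mueller-Hinton agar against the clinical isolate (Nancy, France, September 2008); reported in μg/ml and interpreted with Comité de l'Antibiogramme de la Société Française de Microbiologie breakpoints.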

Test [2] deals with Acinetobacter baumannii. Put plainly: Antibacterial activity against Acinetobacter baumannii BM4652. Put shortly:
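MIC by Etest on Mueller-Hinton agar; interpretation by Comité de l'Antibiogramme de la Société Française de Microbiologie breakpoints. A. baumannii BM4652 is the recipient strain used in conjugation with BM4674 (solid medium; transconjugants selected on apramycin 80 μg/ml plus ceftazidime 16 μg/ml). MIC values in μg/ml.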

Test [3] concerns Acinetobacter baumannii. Put plainly: Antibacterial activity against Acinetobacter baumannii BM4652 harboring plasmid IP847.
The test system of test [4] is Escherichia coli. Put plainly: Antibacterial activity against Escherichia coli Top10.
Test [5] relates to Escherichia coli. Kind of test: Antibacterial activity against ESBL-positive Escherichia coli Top10 harboring plasmid AT517.
In test [6] the test system is Escherichia coli. Kind of test: Antibacterial activity against […] OmpF and OmpC porin-deficient Escherichia coli HB4.
Test [7] concerns Escherichia coli. Kind of test: Antibacterial activity against […] OmpF and OmpC porin-deficient Escherichia coli HB4 harboring plasmid AT517.

Values after ≈ are worked out from the molar mass of the structure shown.

As a reminder, the MIC is the lowest concentration that inhibits growth of the organism. A lower MIC goes with inhibition by little substance.

As for `CC(C)(O/N=C(\C(=O)N[C@@H]1C(=O)N2C(C(=O)[O-])=C(C[n+]3ccccc3)CS[C@H]12)c1csc(N)n1)C(=O)O` [CEFTAZIDIME], the MIC against Acinetobacter baumannii [1] was > 256 µg/mL; in the test with Acinetobacter baumannii [2] it was 1.5 µg/mL (≈ 2.74 µM); against Acinetobacter baumannii [3], > 256 µg/mL; with Escherichia coli [4], 0.75 µg/mL (≈ 1.37 µM); against Escherichia coli [5], > 256 µg/mL; in the test with Escherichia coli [6] it was 0.5 µg/mL (≈ 0.915 µM). Also, the MIC in the test with Escherichia coli [7] was > 256 µg/mL.

As for `C[C@@H](O)[C@H]1C(=O)N2C(C(=O)O)=C(SCCNC=N)C[C@H]12` [IMIPENEM ANHYDROUS], the MIC against Acinetobacter baumannii [1] turned out to be 4 µg/mL (≈ 13.4 µM); against Acinetobacter baumannii [2], 0.125 µg/mL (≈ 0.418 µM); with Acinetobacter baumannii [3], 0.75 µg/mL (≈ 2.51 µM); with Escherichia coli [4], 0.19 µg/mL (≈ 0.635 µM); against Escherichia coli [6], 0.125 µg/mL (≈ 0.418 µM); against Escherichia coli [7], 8 µg/mL (≈ 26.7 µM).

For `C[C@@H](O)[C@H]1C(=O)N2C(C(=O)O)=C(S[C@@H]3CN[C@H](C(=O)N(C)C)C3)[C@H](C)[C@H]12` [MEROPENEM], the minimal inhibitory concentration (MIC) in the test on Acinetobacter baumannii [1] was determined as 6 µg/mL (≈ 15.6 µM); with Acinetobacter baumannii [2], 0.064 µg/mL (≈ 0.167 µM); against Acinetobacter baumannii [3] it was 1.5 µg/mL (≈ 3.91 µM); against Escherichia coli [4], 0.016 µg/mL (≈ 0.0417 µM); with Escherichia coli [5], 0.047 µg/mL (≈ 0.123 µM); in the test with Escherichia coli [6], 0.25 µg/mL (≈ 0.652 µM). The compound also gave an MIC in the test on Escherichia coli [7] of 4 µg/mL (≈ 10.4 µM).

Turning to `CO/N=C(\C(=O)N[C@@H]1C(=O)N2C(C(=O)[O-])=C(C[N+]3(C)CCCC3)CS[C@H]12)c1csc(N)n1` [CEFEPIME], the MIC in the test on Acinetobacter baumannii [1] was > 256 µg/mL; in the test with Acinetobacter baumannii [2], 0.19 µg/mL (≈ 0.395 µM); in the test with Acinetobacter baumannii [3], 64 µg/mL (≈ 133 µM); against Escherichia coli [4], 0.032 µg/mL (≈ 0.0666 µM); in the test with Escherichia coli [5] it was 2 µg/mL (≈ 4.16 µM); against Escherichia coli [6], 0.5 µg/mL (≈ 1.04 µM). This compound also had a minimal inhibitory concentration (MIC) in the test with Escherichia coli [7] of 96 µg/mL (≈ 200 µM).

For the compound `C[C@H]1[C@H](NC(=O)/C(=N\OC(C)(C)C(=O)O)c2csc(N)n2)C(=O)N1S(=O)(=O)O` [AZTREONAM], the MIC is > 256 µg/mL against Acinetobacter baumannii [1]; 1 µg/mL (≈ 2.3 µM) with Acinetobacter baumannii [2]; > 256 µg/mL against Acinetobacter baumannii [3]; 0.125 µg/mL (≈ 0.287 µM) against Escherichia coli [4]; 24 µg/mL (≈ 55.1 µM) with Escherichia coli [5]; 0.75 µg/mL (≈ 1.72 µM) in the test on Escherichia coli [6]. Besides, the minimal inhibitory concentration (MIC) against Escherichia coli [7] was 48 µg/mL (≈ 110 µM).

Consider `CO[C@@]1(NC(=O)Cc2cccs2)C(=O)N2C(C(=O)O)=C(COC(N)=O)CS[C@@H]21` [CEFOXITIN], for which the minimum inhibitory concentration (MIC) in the test with Acinetobacter baumannii [1] stood at 192 µg/mL (≈ 449 µM); in the test on Acinetobacter baumannii [2], 8 µg/mL (≈ 18.7 µM); in the test with Acinetobacter baumannii [3], 12 µg/mL (≈ 28.1 µM); with Escherichia coli [4], 6 µg/mL (≈ 14 µM); against Escherichia coli [5], 6 µg/mL (≈ 14 µM); with Escherichia coli [6], 96 µg/mL (≈ 225 µM). For the same compound, the MIC with Escherichia coli [7] is > 256 µg/mL.

With `CO/N=C(\C(=O)N[C@@H]1C(=O)N2C(C(=O)O)=C(COC(C)=O)CS[C@H]12)c1csc(N)n1` [CEFOTAXIME], the MIC was > 256 µg/mL with Acinetobacter baumannii [1]; 1 µg/mL (≈ 2.2 µM) against Acinetobacter baumannii [2]; > 256 µg/mL in the test with Acinetobacter baumannii [3]; 0.064 µg/mL (≈ 0.141 µM) in the test on Escherichia coli [4]; > 256 µg/mL with Escherichia coli [5]; 0.5 µg/mL (≈ 1.1 µM) against Escherichia coli [6]. Further, the minimum inhibitory concentration (MIC) with Escherichia coli [7] was > 256 µg/mL.

Source of the values: ChEMBL document CHEMBL1649533, “GES-11, a novel integron-associated GES variant in Acinetobacter baumannii” (2009).
